Where two headings read alike, the source gives them in different places.
Columns and labels:
[1] = Insolubility limit in growth assay medium; details: 30 °C, aqueous buffer, kinetic from dmso stock
[2] = tested on: E. coli strain with chromosomal folA replaced by mutant L28R; details: cited from earlier work
EcDHFR [3] = target: T1, EcDHFR (Escherichia coli, UniProt P0ABQ4); assay: biochemical; assay type: biochemical; details: for Inhibition of EcDHFR activity in single-concentration initial screen: 1mM inhibitor (Fig 2A legend)
EcDHFR [4] = target: T1, EcDHFR; assay type: binding; details: thermal shift at single concentration of 0.5 mM small molecule, 5μM EcDHFR
EcDHFR [5] = target: T1, EcDHFR; assay type: biochemical; details: lower substrate, global non-linear fits
EcDHFR L28R mutant = assay: DHFR inhibition assay on drug-resistant single mutant; assay type: biochemical, Escherichia coli; details: L28R mutant vs wild-type
Procedure, shortened: (§1)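 Purified recombinant E. coli DHFR (wild-type, or L28R, A26T/L28R, P21L/L28R mutants) in 100mM HEPES pH 7.3 at ~22 °C with 60 μM NADPH, 50 μM H2F and varied test compound; wild-type enzyme at 16.7nM. Reactions were enzyme-started, and NADPH consumption was followed at 340 nm for 100 s (initial rates, <5% product), corrected for non-enzymatic NADPH loss. Run in duplicate; IC50 fitted to y = 100%/[1+(I/IC50)].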

EcDHFR A26T/L28R mutant = assay: DHFR inhibition assay on drug-resistant double mutant; assay type: biochemical, Escherichia coli; details: A26T/L28R mutant vs wild-type
Procedure, shortened: as §1

EcDHFR P21L/L28R mutant = assay: as above; assay type: biochemical, Escherichia coli; details: P21L/L28R mutant vs wild-type
Procedure, shortened: as §1

EcDHFR [6] = target: T1, EcDHFR; details: cited from earlier work
E. coli cultures = assay: Rescue of growth by metabolic complement folAmix; assay type: cell-based; details: M9-media supplemented with folAmix; different resveratrol concentrations
Escherichia coli = details: read-out: estimated IC50 (antibacterial activity); cited from earlier work
[7] = 60μM NADPH, 50μM H2F, 100mM HEPES pH 7.3, 16.7nM EcDHFR, ± S.E.
[8] = substrate H2F, saturating NADPH

T1 sequence (P0ABQ4 whole entry): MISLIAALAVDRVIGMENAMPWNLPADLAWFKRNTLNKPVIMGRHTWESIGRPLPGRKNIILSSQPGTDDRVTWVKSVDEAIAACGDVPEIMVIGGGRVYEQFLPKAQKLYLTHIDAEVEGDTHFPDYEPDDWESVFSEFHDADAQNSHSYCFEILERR

`Oc1cc(O)cc(/C=C/c2ccc(O)cc2O)c1` [oxyresveratrol] gave a solubility [1] of at most 250 µM.

In the case of `COc1cc(Cc2cnc(N)nc2N)cc(OC)c1OC` [trimethoprim], the “Increase in resistance conferred by L28R variant” value [2] is listed as “approximately 50 fold”.

With `O=[N+]([O-])c1ccc(/C=C/c2ccc([N+](=O)[O-])cc2S(=O)(=O)O)c(S(=O)(=O)O)c1` [DNDS, dinitro disulfonic acid] the IC50 (EcDHFR [3]; [7]) was 45.3 ± 10.1 µM, the “Inhibition of EcDHFR activity in single-concentration initial screen” value (“Inhibition of EcDHFR activity” for short) (EcDHFR [3]) was “showed inhibition” and the ΔTm (EcDHFR [4]) was 1.9 °C.

With `COc1ccc(CC(=O)c2ccc(O)cc2O)cc1` [ononetin] the IC50 (EcDHFR [3]) was 83.4 ± 1.1 µM, the Ki (EcDHFR [3]) was 83.4 µM and the “Inhibition of EcDHFR activity” value (EcDHFR [3]) was “inhibits the enzyme”. For the same compound, the “Inhibition Mechanism” value (EcDHFR [5]; NADPH titrated at saturating H2F) was “uncompetitive inhibition”, the αKi (EcDHFR [5]; [8]) was 111.2 ± 12.37 µM and the αKi (EcDHFR [5]; substrate NADPH, saturating H2F) was 113.2 ± 13.1 µM. For the same compound, the “IC50 curve compared with wild-type enzyme” value (EcDHFR L28R mutant) was “superimposable”, the “IC50 curve compared with wild-type enzyme” value (EcDHFR A26T/L28R mutant) was “superimposable” and the “IC50 curve compared with wild-type enzyme” value (EcDHFR P21L/L28R mutant) was “superimposable”. The “Binding to EcDHFR by DSF” value (EcDHFR [6]) was “showed binding to EcDHFR”.

For `Oc1ccc(/C=C/c2cc(O)cc(O)c2)cc1` [resveratrol], the IC50 (EcDHFR [3]) was 95.7 ± 3 µM, the Ki (EcDHFR [3]) was 95.7 µM and the “Inhibition of EcDHFR activity” value (EcDHFR [3]) was “showed inhibition”. For the same compound, the αKi (EcDHFR [5]; [8]) was 88.30 ± 6.02 µM, the “IC50 curve compared with wild-type enzyme” value (EcDHFR L28R mutant) was “superimposable” and the “IC50 curve compared with wild-type enzyme” value (EcDHFR A26T/L28R mutant) was “superimposable”. The “IC50 curve compared with wild-type enzyme” value (EcDHFR P21L/L28R mutant) was “superimposable”, the “Effect of folAmix on growth of inhibited cells” value (E. coli cultures) was “fully restores growth” and the IC50 (Escherichia coli) was 250 µM. The solubility [1] was at most 250 µM.

With `Nc1ccc(C=Cc2ccc(N)cc2S(=O)(=O)O)c(S(=O)(=O)O)c1` [flavonic acid] the IC50 (EcDHFR [3]; [7]) was 36.7 ± 3.1 µM, the “Inhibition of EcDHFR activity” value (EcDHFR [3]) was “showed inhibition” and the αKi (EcDHFR [5]; [8]) was 76.25 ± 6.82 µM.

For `O=S(=O)(O)c1cc(N=C=S)ccc1C=Cc1ccc(N=C=S)cc1S(=O)(=O)O` [DIDS], the IC50 (EcDHFR [3]; [7]) was 51 ± 1.7 µM and the “Inhibition of EcDHFR activity” value (EcDHFR [3]) was “showed inhibition”.

Source: publication PMC5819740 (ACS chemical biology, 2017)
